# Source: ChEMBL document CHEMBL1139492, “Structure-activity relationships and effects on neuroactive steroid synthesis in a series of 2-phenylimidazo[1,2-a]pyridineacetamide peripheral benzodiazepine receptors ligands” (J Med Chem, 2005)
# Legend:
# Translocator protein [1] = target: T1, Translocator protein (Rattus norvegicus, UniProt P16257); experiment: Displacement of [3H]-PK11195 from peripheral benzodiazepine receptor of rat ovary; format: tissue-based, Female gonad
# Summary of the method: (§1)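 Rat tissue (cerebral cortex, ovary) homogenised in 50 vol PBS pH 7.4 at 4 °C, spun at 40 000g for 30 min, washed, resuspended in 10 vol PBS. […] Filtration on polyethyleneimine-soaked GF/B filters, scintillation counting. […] Means of three experiments in duplicate; Ki reported.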
# Translocator protein [2] = target: T1, Translocator protein; experiment: Inhibitory concentration against peripheral benzodiazepine receptor of rat cerebral cortex; format: tissue-based; summary of the method: as §1
# [3] = target: GABA-A receptor; anion channel; experiment: Inhibitory concentration of central benzodiazepine GABA-A receptor of rat cerebral cortex; format: tissue-based
# Summary of the method: (§2)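 Rat cerebral cortex homogenised in 50 vol ice-cold 50 mM Tris-HCl pH 7.4, spun twice at 20 000g for 10 min. Membranes (0.4–0.5 mg protein) incubated with [3H]flunitrazepam for 60 min at 0 °C. Rapid filtration on GF/B filters, scintillation counting. Nonspecific binding with 5 μM diazepam. Means of three experiments in duplicate; Ki reported.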
# [4] = target: Benzodiazepine receptors; peripheral & central (Rattus norvegicus) (UniProt O09028+P15431+P18506+P18508+P19969+P20236+P23574+P23576+P28471+P28473+P30191+P62813+P63079+P63138+Q91ZM7+Q9ES14+P16257); experiment: Ratio of inhibition for peripheral benzodiazepine receptor of rat ovary and central benzodiazepine GABA-A receptor; format: tissue-based; set-up: scale not given here; conditions: Female gonad
# Rattus norvegicus [5] = experiment: Effect of the 25 mg/kg compound on progesterone concentration in rat cerebral cortex after 30 min of intraperitoneal administration; format: functional, organism-based; set-up: dose 25 mg/kg
# Summary of the method: (§3)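 Male Sprague–Dawley rats, about 60 days old, given 25 mg/kg ip in saline with three drops Tween 80 per 5 mL, 0.3 mL/100 g; sampled 30 min later. Brain taken after focused microwave irradiation of the head, plasma after guillotine. Cortex and plasma extracted with ethyl acetate; steroids measured by radioimmunoassay. Results in ng/g tissue, at least eight rats per group, compared with vehicle-treated rats.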
# [6] = target: GABA-A receptor; anion channel; experiment: Displacement of [3H]flunitrazepam from central benzodiazepine GABA-A receptor of rat cerebral cortex; format: tissue-based; summary of the method: as §2
# Rattus norvegicus [7] = experiment: Effect of the 25 mg/kg compound on progesterone concentration in rat plasma after 30 min of intraperitoneal administration; format: functional, organism-based; set-up: dose 25 mg/kg; summary of the method: as §3
# Translocator protein [8] = target: T1, Translocator protein; experiment: Displacement of [3H]PK11195 from peripheral benzodiazepine receptor of rat cerebral cortex; format: tissue-based; summary of the method: as §1
# Rattus norvegicus [9] = experiment: Effect of the 25 mg/kg compound on 3-alpha,5alpha-THDOC concentration in rat cerebral cortex after 30 min of intraperitoneal administration; format: functional, organism-based; set-up: dose 25 mg/kg; summary of the method: as §3
# Rattus norvegicus [10] = experiment: Effect of the 25 mg/kg compound on 3-alpha,5alpha-THDOC concentration in rat plasma after 30 min of intraperitoneal administration; format: functional, organism-based; set-up: dose 25 mg/kg; summary of the method: as §3
# Translocator protein [11] = target: T1, Translocator protein; experiment: Inhibitory concentration against peripheral benzodiazepine receptor of rat ovary; format: tissue-based, Female gonad; summary of the method: as §1
# Rattus norvegicus [12] = experiment: Effect of the 25 mg/kg compound on 3-alpha,5alpha-THPROG concentration in rat cerebral cortex after 30 min of intraperitoneal administration; format: functional, organism-based; set-up: dose 25 mg/kg; summary of the method: as §3
# Rattus norvegicus [13] = experiment: Effect of the 25 mg/kg compound on 3-alpha,5alpha-THPROG concentration in rat plasma after 30 min of intraperitoneal administration; format: functional, organism-based; set-up: dose 25 mg/kg; summary of the method: as §3
# T1 sequence (P16257 whole entry, looked up): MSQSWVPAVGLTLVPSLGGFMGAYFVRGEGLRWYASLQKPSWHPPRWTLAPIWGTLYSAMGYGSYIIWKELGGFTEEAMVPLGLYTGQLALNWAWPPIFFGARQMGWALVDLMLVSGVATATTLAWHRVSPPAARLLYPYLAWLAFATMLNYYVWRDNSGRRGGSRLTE
Structure (SMILES),Ki (Translocator protein [1]) [µM],IC50 (Translocator protein [2]) [µM],pIC50 [3],Selectivity index [4],Concentration (Rattus norvegicus [5]) [ng/g],Ki [6] [µM],Concentration (Rattus norvegicus [7]) [ng/mL],Ki (Translocator protein [8]) [µM],Concentration (Rattus norvegicus [9]) [ng/g],Concentration (Rattus norvegicus [10]) [ng/mL],IC50 (Translocator protein [11]) [µM],Concentration (Rattus norvegicus [12]) [ng/g],Concentration (Rattus norvegicus [13]) [ng/mL]
O=C(Cc1c(-c2ccc(Cl)cc2)nc2c(Cl)cc(Cl)cn12)N1CCCCC1,0.0654,0.005,5,2.04,7.8,7.59,12.2,0.00305,2.9,9.6,0.092,7.3,19.4
CCOC(=O)C1CCCN(C(=O)Cc2c(-c3ccc(Cl)cc3)nc3c(Cl)cc(Cl)cn23)C1 (stereo not drawn),1.74,0.143,5,0.597,,6.88,,0.0798,,,2.53,,
O=C(Cc1c(-c2ccccc2)nc2c(Cl)cc(Cl)cn12)NC1CCCCC1,0.942,1.32,5,0.884,,7.01,,0.771,,,1.31,,
CCCCN(Cc1ccccc1)C(=O)Cc1c(-c2ccccc2)nc2c(Cl)cc(Cl)cn12,0.0647,0.0242,5,2.05,,7.01,,0.0141,,,0.0897,,
CCCCN(C(=O)Cc1c(-c2ccc(Cl)cc2)nc2c(Cl)cc(Cl)cn12)c1ccccc1,0.00365,0.0133,5,3.32,,6.88,,0.00784,,,0.0048,,
O=C(Cc1c(-c2ccccc2)nc2c(Cl)cc(Cl)cn12)N1CCc2ccccc2C1,0.164,0.0387,5,1.64,,6.88,,0.0236,,,0.231,,
O=C(Cc1c(-c2ccccc2)nc2c(Cl)cc(Cl)cn12)Nc1ccncc1,2.97,2.1,5,0.387,,7.75,,1.24,,,4.1,,
CN(CCc1ccccn1)C(=O)Cc1c(-c2ccc(Cl)cc2)nc2c(Cl)cc(Cl)cn12,3.69,0.899,5,0.294,,7.75,,0.53,,,5.08,,
CCCCN(C(=O)Cc1c(-c2ccccc2)nc2c(Cl)cc(Cl)cn12)c1ccccc1,0.0035,0.0115,5,3.34,5.8,6.88,17.3,0.00678,2.6,8.9,0.0046,16.3,21.3
CCCCCCN(CCCCCC)C(=O)Cc1c(-c2ccc(Cl)cc2)nc2ccc(Cl)cn12,0.0353,0.00511,5.481,1.83,,2.56,,0.00301,,,0.0488,,
O=C(Cc1c(-c2ccc(Cl)cc2)nc2c(Cl)cc(Cl)cn12)N1CCCC1,0.608,0.215,5,1.02,,7.01,,0.126,,,0.843,,
CCCN(Cc1ccc([N+](=O)[O-])cc1)C(=O)Cc1c(-c2ccc(Cl)cc2)nc2c(Cl)cc(Cl)cn12,0.0505,0.0272,5,2.16,,6.88,,0.016,,,0.0697,,
O=C(Cc1c(-c2ccc(Cl)cc2)nc2c(Cl)cc(Cl)cn12)N1CCN(Cc2ccccc2)CC1,516,20.8,5,-1.86,,6.88,,12.7,,,726,,
CC(C(=O)N(C)C1CCCCC1)c1c(-c2ccc(Cl)cc2)nc2c(Cl)cc(Cl)cn12 (stereo not drawn),2.21,5.15,5,0.513,,7.01,,2.99,,,3.07,,
CCCCN(CCCC)C(=O)Cc1c(-c2ccc(Cl)cc2)nc2ccc(Cl)cn12,0.00477,0.00327,7.051,1.12,,0.0689,,0.00169,,,0.00673,,
CCCCN(CCCC)C(=O)Cc1c(-c2ccc(Cl)cc2)nc2ccccn12,,,,1.19,,,,,,,,,
